Assay results collected from several papers.
Protocols differ between the studies behind these lines.
Target: TGF-beta receptor type-2 (TGFBR2, Homo sapiens, UniProt P37173)

Cc1ccc(C(=O)Nc2ccc(CN3CCN(C)CC3)c(C(F)(F)F)c2)cc1C#Cc1cnc2cccnn12 has a remaining signal of 76% (cell-free assay; 23.5 nM).
CNC(=O)c1cc(Oc2ccc(NC(=O)Nc3ccc(Cl)c(C(F)(F)F)c3)cc2)ccn1 gave a remaining signal of 99.9% (cell-free assay; 0.5 µM).
CCC(=O)N[C@@H]1CC[C@H](C(=O)N(C)c2ccc(-c3nc4ccccc4o3)cc2)C1 gave a remaining binding of 100% (cell-free assay, competition with immobilised ligand; 1 µM).
Nc1ncnc2occ(-c3ccc(NC(=O)Nc4cc(C(F)(F)F)ccc4F)cc3)c12 has a remaining signal of 99% (cell-free assay; 20 µM).
The remaining activity of CC(C)(O)[C@H]1CC[C@H](Nc2ccc3ncc(-c4cccc(C(F)(F)F)c4)n3n2)CC1 is reported as 73.8% (enzyme activity, inhibitor; 1 µM).
The remaining activity of Cc1sc(C(=O)NC2COC2)cc1-n1cc(NC(=O)Nc2c(F)cccc2Cl)cn1 is reported as 86.8% (enzyme activity, inhibitor; 10 µM).
C[C@@H](c1cccc(C#N)c1)n1cc(Cl)cc(C(N)=O)c1=N has a remaining binding of 100% (cell-free assay, competition with immobilised ligand; 1 µM).
c1ccc(-c2[nH]ncc2-c2ccnc3ccccc23)nc1 gave a remaining signal of 109% (cell-free assay; 0.5 µM).
The remaining activity of CC(C)(C)c1nc2c(s1)c1nc(N)ncc1c1ccc(NS(=O)(=O)c3c(F)cccc3F)c(F)c12 is reported as 81% (enzyme activity, inhibitor, radiometric; 1 µM).
CN1CC(Oc2cnc(C#N)cc2-c2ccn3nc(NC(=O)C4CC4)cc3c2)C1 gave an inhibition of 11% (enzyme activity, inhibitor; 1 µM).
The remaining signal of COc1cc2c(N3CCN(C(=O)Nc4ccc(OC(C)C)cc4)CC3)ncnc2cc1OCCCN1CCCCC1 is reported as 102% (cell-free assay; 0.5 µM).
The remaining binding of Cc1nc(N2CC[C@@H](O)C2)ncc1-c1cc(C(F)(F)F)cc2[nH]ncc12 is reported as 99% (cell-free assay, competition with immobilised ligand; 1 µM).
